The nature of assay [1]: reducers of endogenous Her2 protein level, primary screen, SKBR3 breast tumor cells, AlphaScreen, ATP viability (AID 461;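 active = Her2 level under about 52% in both replicate screens, with viability over 70% of control, limit read from the data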;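 as to Her2 level: lower value means less Her2 protein in the cells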;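 as to viability: percent of carrier control wells set as 100% viability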). The note with it: 18-24 h, measured here: SKBR3 viability, ATP luminescence, at 10 µM.
The target of assay [2] is Receptor tyrosine-protein kinase erbB-2 (Homo sapiens) (UniProt P04626). The description is as above. To be noted: 18-24 h, at 10 µM, stronger effect = lower value.
Receptor tyrosine-protein kinase erbB-2 (Homo sapiens), sequence (P04626 whole entry, looked up): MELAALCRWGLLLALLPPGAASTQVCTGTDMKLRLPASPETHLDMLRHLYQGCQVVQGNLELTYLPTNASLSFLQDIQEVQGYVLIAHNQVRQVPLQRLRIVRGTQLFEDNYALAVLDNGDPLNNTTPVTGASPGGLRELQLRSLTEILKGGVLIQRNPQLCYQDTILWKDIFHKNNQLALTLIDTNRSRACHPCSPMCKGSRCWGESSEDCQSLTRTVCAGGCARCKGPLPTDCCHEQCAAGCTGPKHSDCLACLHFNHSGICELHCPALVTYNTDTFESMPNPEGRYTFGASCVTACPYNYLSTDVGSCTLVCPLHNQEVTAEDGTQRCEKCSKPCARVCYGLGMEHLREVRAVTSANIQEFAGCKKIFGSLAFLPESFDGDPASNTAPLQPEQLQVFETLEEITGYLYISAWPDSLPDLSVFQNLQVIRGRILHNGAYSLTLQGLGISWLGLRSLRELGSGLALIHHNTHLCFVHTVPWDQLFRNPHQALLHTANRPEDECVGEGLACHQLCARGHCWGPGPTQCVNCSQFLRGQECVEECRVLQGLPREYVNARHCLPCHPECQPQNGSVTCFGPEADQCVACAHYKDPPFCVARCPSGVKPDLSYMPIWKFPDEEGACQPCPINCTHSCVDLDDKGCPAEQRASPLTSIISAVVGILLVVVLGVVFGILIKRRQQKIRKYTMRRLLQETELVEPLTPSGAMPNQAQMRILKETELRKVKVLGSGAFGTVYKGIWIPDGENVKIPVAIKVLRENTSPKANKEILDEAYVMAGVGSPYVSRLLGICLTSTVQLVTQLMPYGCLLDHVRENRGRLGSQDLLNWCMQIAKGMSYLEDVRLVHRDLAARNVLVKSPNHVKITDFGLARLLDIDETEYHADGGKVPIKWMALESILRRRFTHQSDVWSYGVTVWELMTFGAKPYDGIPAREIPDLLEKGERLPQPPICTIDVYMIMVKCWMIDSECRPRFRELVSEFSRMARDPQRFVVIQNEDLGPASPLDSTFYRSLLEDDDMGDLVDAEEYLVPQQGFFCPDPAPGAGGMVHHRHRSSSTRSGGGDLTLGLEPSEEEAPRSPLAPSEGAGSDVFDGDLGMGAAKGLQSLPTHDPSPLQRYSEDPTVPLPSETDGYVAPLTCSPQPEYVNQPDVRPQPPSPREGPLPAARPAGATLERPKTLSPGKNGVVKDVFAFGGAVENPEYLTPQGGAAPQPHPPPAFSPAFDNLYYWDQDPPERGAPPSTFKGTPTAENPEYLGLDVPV
Assay [3] in a line: SK-BR-3 cell growth inhibitors, pilot screen, 24 h, human (AID 572;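 active = viability at or below 10% of carrier control in both of two separate runs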;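 also: compound exposure lasted between 18 and 24 h rather than exactly 24 h; 100% = carrier-treated control wells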). To be noted: SK-BR-3 viability, CellTiter-Glo luminescence, at 10 µM, stronger effect = lower value.
Assay [4] can be described thus: HUVEC growth inhibition – cell-based, human, primary screen (AID 575).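 Also: 100% = median of untreated cell wells with 0.1% DMSO on each plate.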 To be noted: HUVEC proliferation, CellTiter-Glo luminescence, 72 h; at 10 µM; stronger effect = lower value. Put shortly: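 material = primary HUVEC, no more than 12 passages | input = 1250 cells per well | controls = vehicle and MePR control wells | measured by = CTG luminescence | times = 72 h compound incubation | format = collagen-coated 384-well format | read-out = % viability vs DMSO wells | doses = single 10 µM dose, 0.1% DMSO, from 5x medium stock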

Assay [5] can be described thus: growth inhibitors of H69AR lung tumor, primary screen, human, duplicate replicates (AID 580;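 active = viability at or under a set limit in both replicates, limit being median viability minus 3 SD, cut at about 48% in these data, passing the limit was not always enough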;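 also: 100% = mean luminescence of untreated wells and 0% = no signal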). To be noted: H69AR lung tumor cells viability, ATP luminescence, 72 h; at 10 µM; stronger effect = lower value.
Assay [6] in a line: reversal of MRP1-mediated doxorubicin resistance, pilot screen, H69AR cells, doxorubicin co-treatment (AID 601;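 active = viability loss from added drug above about 55%, and viability with drug at most 40%, in both replicates, limit read from the data, passing the limit was not always enough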). The note with it: CellTiter-Glo, 72 h, at 10 µM; for differential viability (reversal): stronger effect = higher value.
Assay [7] can be described thus: 384-well plate pilot, post-Golgi transport modulator project, inhibition of yeast transport mutant growth (AID 636; in the data active = inhibition above about 31%). To be noted: absorbance 615 nm, about 18 h, stronger effect = higher value.
The nature of assay [8]: growth suppression of yeast trafficking mutant, preliminary HTS, modulators of trafficking downstream of Golgi apparatus project, 1536-format plate, OD 615 nm (AID 637; in the data active = inhibition above about 30%). The note with it: yeast transport mutant growth, absorbance 615 nm, 18 h; stronger effect = higher value.
The mark [9] stands for this setting: H69AR cells + 2 uM doxorubicin, measured here: viability with 2 uM doxorubicin, stronger effect = lower value.
[10] abbreviates: H69AR cells, compound alone cytotoxicity.

The source made the active and inactive calls.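 The calls were made as follows, unless noted: active = viability at or below 30% in both replicate assays; inconclusive = viability at or below 30% in just one of the two assays; inactive = the rest.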

With `Cc1cc(C)c(C)c(OCC(=O)NCC2CCCO2)c1` (stereo not given), the viability is 85% in assay [1]; 85% (inactive) in assay [3]; 102% (inactive) in assay [4]; 100% (inactive) in assay [5]; 91.9% in assay [6] (setting [9]); 100% in assay [6] (setting [10]). In assay [2], the Her2 level was 85.5% (inactive). For the same molecule, in assay [6] (H69AR cells + 2 uM doxorubicin), the differential viability (reversal) was 8.32% (inactive). For the same molecule, the results for the inhibition in assay [7] and in assay [8] were -3.38% (inactive) and 0.16% (inactive), respectively.

For the molecule `CCCN(CCC)CCNC(=O)C(NS(=O)(=O)c1ccc2c(c1)CCC(=O)N2)c1ccccc1` (stereo not given), the viability was 87.5% in assay [1]; 87.5% (inactive) in assay [3]; 108% (inactive) in assay [4]; 89.4% (inactive) in assay [5]; 89% in assay [6] (setting [9]); 89.4% in assay [6] (setting [10]). In addition, in assay [2], the Her2 level was 86.5% (inactive). For the same molecule, the differential viability (reversal) in assay [6] (H69AR cells + 2 uM doxorubicin) was 0.46% (inactive). In addition, the figures for the inhibition in assay [7] and in assay [8] were 1.05% (inactive) and -1.45% (inactive), respectively.

Turning to `Cc1nn(C(=O)c2cc3sccc3[nH]2)c(C)c1C`, the viability in assay [1] is 95%; in assay [3] it was 95% (inactive); in assay [4] it was 74.1% (inactive); in assay [5], 106% (inactive); in assay [6] (setting [9]), 103%; in assay [6] (setting [10]), 106%. Besides, the Her2 level in assay [2] was 104% (inactive). The differential viability (reversal) in assay [6] (H69AR cells + 2 uM doxorubicin) is 2.57% (inactive). In addition, the values for the inhibition in assay [7] and in assay [8] were -4.47% (inactive) and -4.83% (inactive), respectively.

For the molecule `FC(F)(F)c1cccc(N2CCN(c3nnnn3-c3ccccc3)CC2)c1`, the viability in assay [1] was 85%; in assay [3] it was 85% (inactive); in assay [4], 81% (inactive); in assay [5] it was 84.7% (inactive); in assay [6] (setting [9]) it was 84.4%; in assay [6] (setting [10]), 84.7%. The Her2 level in assay [2] is 88.5% (inactive). Moreover, the differential viability (reversal) in assay [6] (H69AR cells + 2 uM doxorubicin) was 0.31% (inactive). Moreover, the results for the inhibition in assay [7] and in assay [8] were -5.84% (inactive) and -2.22% (inactive), respectively.

On to `Cc1cccc(C2CC(c3ccc(Br)cc3)Nc3nc(N)nn32)c1` (stereo not given), for which the viability in assay [1] was 92.5%; in assay [3], 92.5% (inactive); in assay [4] it was 72.6% (inactive); in assay [5] it was 87.6% (inactive); in assay [6] (setting [9]) it was 102%; in assay [6] (setting [10]), 87.6%. For the same molecule, the Her2 level in assay [2] is 94% (inactive). Moreover, the differential viability (reversal) in assay [6] (H69AR cells + 2 uM doxorubicin) is -14.7% (inactive). Further, the inhibition in assay [7] is -4.4% (inactive); in assay [8] it was 2.33% (inactive).

As for `O=C1CCCC(O)=C1C=Nc1ccc2c(c1)oc1ccccc12`, the viability is 102% in assay [1]; 102% (inactive) in assay [3]; 63.7% (inactive) in assay [4]; 88.7% (inactive) in assay [5]; 100% in assay [6] (setting [9]); 88.7% in assay [6] (setting [10]). Moreover, the Her2 level in assay [2] was 101% (inactive). Besides, the differential viability (reversal) in assay [6] (H69AR cells + 2 uM doxorubicin) was -11.3% (inactive). The inhibition is -5.87% (inactive) in assay [7] and 1.11% (inactive) in assay [8].

Consider `CCc1ccc(NC(=O)CSc2nnc(Cc3cccn3C)n2-c2ccc(OC)cc2)cc1`, for which the viability in assay [1] was 86%; in assay [3] it was 86% (inactive); in assay [4], 61.1% (inactive); in assay [5] it was 95.6% (inactive); in assay [6] (setting [9]), 99.9%; in assay [6] (setting [10]), 95.6%. The Her2 level in assay [2] was 75% (inactive). In addition, the differential viability (reversal) in assay [6] (H69AR cells + 2 uM doxorubicin) was -4.31% (inactive). Also, the inhibition in assay [7] is 1.03% (inactive); in assay [8], 4.5% (inactive).

`CC(C)CCNC(=O)NC(=O)CN1C(=O)NC2(CCCCC2)C1=O`: the viability in assay [1] is 90%; in assay [3], 90% (inactive); in assay [4], 104% (inactive); in assay [5], 96.9% (inactive); in assay [6] (setting [9]), 101%; in assay [6] (setting [10]), 96.9%. Also, in assay [2], the Her2 level was 120% (inactive). Besides, the differential viability (reversal) in assay [6] (H69AR cells + 2 uM doxorubicin) is -4.12% (inactive). Besides, the inhibition is 1.32% (inactive) in assay [7] and 10.9% (inactive) in assay [8].

`CCOC(=O)N1CCN(c2c(NCCN(C)Cc3ccccc3)c(=O)c2=O)CC1`: the viability was 98% in assay [1]; 98% (inactive) in assay [3]; 84.3% (inactive) in assay [4]; 99% (inactive) in assay [5]; 92.9% in assay [6] (setting [9]); 99% in assay [6] (setting [10]). In assay [2], the Her2 level is 95% (inactive). Moreover, the differential viability (reversal) in assay [6] (H69AR cells + 2 uM doxorubicin) is 6.12% (inactive). Also, the inhibition is 0.27% (inactive) in assay [7] and -2.3% (inactive) in assay [8].

On to `O=c1c2[nH]c3ccccc3c2ncn1CCCn1ccnc1`, for which the viability in assay [1] is 92%; in assay [3] it was 92% (inactive); in assay [4] it was 93.7% (inactive); in assay [5], 96.8% (inactive); in assay [6] (setting [9]), 95.7%; in assay [6] (setting [10]) it was 96.8%. For the same molecule, the Her2 level in assay [2] is 77.5% (inactive). Also, the differential viability (reversal) in assay [6] (H69AR cells + 2 uM doxorubicin) is 1.08% (inactive). In addition, the inhibition in assay [7] was -3.77% (inactive); in assay [8] it was -0.83% (inactive).

Regarding `Cc1cccc(C(=O)N2CCC(n3nnc4cc(F)ccc43)CC2)c1`, the viability was 95% in assay [1]; 95% (inactive) in assay [3]; 92.6% (inactive) in assay [4]; 86.4% (inactive) in assay [5]; 90.4% in assay [6] (setting [9]); 86.4% in assay [6] (setting [10]). The Her2 level in assay [2] was 113% (inactive). Further, in assay [6] (H69AR cells + 2 uM doxorubicin), the differential viability (reversal) was -3.98% (inactive). Besides, the results for the inhibition in assay [7] and in assay [8] were -3.21% (inactive) and 2.67% (inactive), respectively.

`O=C1CC(N2CCC(C(=O)N3CCCCC3)CC2)C(=O)N1` (stereo not given): the viability in assay [1] is 110%; in assay [3] it was 110% (inactive); in assay [4], 94.4% (inactive); in assay [5], 96.9% (inactive); in assay [6] (setting [9]) it was 86.8%; in assay [6] (setting [10]), 96.9%. The Her2 level in assay [2] was 91.5% (inactive). Besides, the differential viability (reversal) in assay [6] (H69AR cells + 2 uM doxorubicin) is 10% (inactive). Also, the inhibition in assay [7] was -2.63% (inactive); in assay [8], 3.71% (inactive).

With `CC(=O)Nc1ccc(OC(=O)c2cccs2)cc1`, the viability in assay [1] was 101%; in assay [3] it was 101% (inactive); in assay [4] it was 103% (inactive); in assay [5] it was 87% (inactive); in assay [6] (setting [9]), 101%; in assay [6] (setting [10]) it was 87%. In addition, the Her2 level in assay [2] is 97% (inactive). The differential viability (reversal) in assay [6] (H69AR cells + 2 uM doxorubicin) is -13.6% (inactive). Besides, the inhibition in assay [7] was -1.17% (inactive); in assay [8], -4.59% (inactive).

Take `CCOC(=O)c1ccc(NS(=O)(=O)c2cccc3nsnc23)cc1`: the viability in assay [1] is 90.5%; in assay [3], 90.5% (inactive); in assay [4], 113% (inactive); in assay [5] it was 95.9% (inactive); in assay [6] (setting [9]), 99.1%; in assay [6] (setting [10]) it was 95.9%. The Her2 level in assay [2] is 106% (inactive). Also, the differential viability (reversal) in assay [6] (H69AR cells + 2 uM doxorubicin) is -3.26% (inactive). For the same molecule, the inhibition in assay [7] is 1.2% (inactive); in assay [8], 2.22% (inactive).

On to `COCCN(CC(=O)NCc1ccccc1)C(=O)CCC(=O)Nc1ccccn1`, for which the viability in assay [1] is 112%; in assay [3], 112% (inactive); in assay [4], 103% (inactive); in assay [5], 92.9% (inactive); in assay [6] (setting [9]) it was 91.5%; in assay [6] (setting [10]) it was 92.9%. The Her2 level in assay [2] was 90.5% (inactive). The differential viability (reversal) in assay [6] (H69AR cells + 2 uM doxorubicin) is 1.44% (inactive). The inhibition is -4.8% (inactive) in assay [7] and 1.94% (inactive) in assay [8].

For the molecule `O=C(COc1ncnc2ccccc12)NCc1ccc2c(c1)OCO2`, the viability in assay [1] was 100%; in assay [3] it was 100% (inactive); in assay [4], 92.8% (inactive); in assay [5] it was 92.6% (inactive); in assay [6] (setting [9]), 94.4%; in assay [6] (setting [10]), 92.6%. Further, the Her2 level in assay [2] was 96% (inactive). Also, in assay [6] (H69AR cells + 2 uM doxorubicin), the differential viability (reversal) is -1.82% (inactive). Also, the inhibition was -4.21% (inactive) in assay [7] and 4.92% (inactive) in assay [8].
